E-selectin induc – E-selectin induction in HUVECs, primary screen, imaging, HUVEC, immunofluorescence imaging, single point. P16581. normalized: neutral wells 0, TNF-alpha wells 100. activation, % at 7.58 µM. actives 0.37% (n = 260,000). AID 686992, 2013;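 active = mean E-selectin-positive cell signal at least 10% of the positive control, reached in at least 60% of replicates, without over 20% cell loss; inconclusive = no rule given, readout overlaps actives, possibly toxicity-flagged; inactive = the rest, including those meeting only one limit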
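Assay system: HUVEC, human umbilical vein endothelial cells / Amount: 3,000 HUVEC/well / Controls: TNF-alpha positive control, DMSO neutral control / Compound dosing: single concentration / Medium: EGM-2 over gelatin coat / Evaluation: percent E-selectin-positive cells / Signal: immunofluorescence imaging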
SIRT5 block – SIRT5 desuccinylase inhibitors, primary screen, biochemical, fluorescence imaging, single point, set 5; NAD-dependent protein deacylase sirtuin-5, mitochondrial (Homo sapiens), Q9NXA8; Purified SirT5, succinyl-peptide AMC, trypsin-coupled fluorescence; inhibition, % at 15 µM; actives 1.1% (n = 330,000); AID 652115, 2013; in the data active = inhibition above about 15%; inconclusive = no clear call, values can overlap the other calls
Target sequence (Q9NXA8 whole entry, looked up): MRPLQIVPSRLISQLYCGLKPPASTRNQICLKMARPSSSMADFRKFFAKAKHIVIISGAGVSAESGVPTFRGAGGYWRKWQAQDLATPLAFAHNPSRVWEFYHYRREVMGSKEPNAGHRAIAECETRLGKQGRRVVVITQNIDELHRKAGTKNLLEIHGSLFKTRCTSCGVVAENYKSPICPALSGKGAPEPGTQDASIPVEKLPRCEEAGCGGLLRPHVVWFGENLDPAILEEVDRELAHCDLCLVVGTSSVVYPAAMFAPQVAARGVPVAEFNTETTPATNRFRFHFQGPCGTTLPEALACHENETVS
DENV2 CPE – inhibitors of DENV2 cytopathic effect, primary screen, cell-based, plate reader, single concentration | DENV2-infected cells, cytopathic effect rescue | CPE inhibition, % at 9.99 µM | actives 1.7% (n = 350,000); in the data active = CPE inhibition above about 20%, passing the limit was not always enough; inconclusive = no clear call, values can overlap the other calls; tested in BHK-21 cells;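 note: 0% = median of neutral control wells and 100% = median of positive control wells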
The depositor's hits bear a star; ? = inconclusive; . = not tested or not shown. An excerpt weighted towards active compounds, which were near 2.8% of everything screened.

SMILES	E-selectin induc	SIRT5 block	DENV2 CPE
C=CCNC(=O)[C@@H]1[C@H]2C(=O)O[C@H](c3ccccc3)[C@H](c3ccccc3)N2[C@H](c2ccc(O)cc2)[C@@]12C(=O)N(C(=O)OCCOC)c1ccc(C#Cc3ccc(OC)cc3)cc12	.	-3	-9
Cc1ccc(S(=O)(=O)Nc2ccc3c(c2)CC(=O)N([C@@H](C)CO)C[C@H](C)[C@@H](CN(C)Cc2ccc(-c4ccccc4)cc2)O3)cc1	0	19*	12
C[C@@H]1CCCCO[C@@H](CN(C)CC2CC2)[C@H](C)CN([C@H](C)CO)C(=O)c2cc(NC(=O)Nc3ccccc3)ccc2O1	0	-5	41*
CCN1CCN(C(=O)CN(CC)S(=O)(=O)c2ccc(F)cc2)CC1	-1	-4	0
O=C(C[C@@H]1C[C@@H]2c3cc(NC(=O)CC4CC4)ccc3O[C@@H]2[C@@H](CO)O1)NCc1cccnc1	0	1	?
C[C@@H]1CN([C@H](C)CO)C(=O)c2c(c3ccccc3n2C)-c2ccccc2CO[C@H]1CN(C)S(=O)(=O)c1ccc([N+](=O)[O-])cc1	0	32*	-2
C[C@@H]1CN([C@@H](C)CO)C(=O)c2cc(C#CC3CCCC3)cnc2O[C@H]1CN(C)C(=O)C1CC1	0	0	28*
CCCC#Cc1ccc([C@@H]2[C@H]3CN(C(=O)NC4CCCC4)CC(=O)N3[C@H]2CO)cc1	0	0	22*
C[C@@H]1CN([C@@H](C)CO)C(=O)c2cc(NS(=O)(=O)c3ccccc3)ccc2O[C@@H](C)CCCCO[C@@H]1CN(C)S(=O)(=O)c1ccc(Cl)cc1	0	5	19
CC(C)c1ccccc1OCCCCN1CCCCC1	.	-2	30*
CC1(C(=O)NS(=O)(=O)Cc2ccccc2)CCN1C(=O)C/C=C/c1ccccc1 (stereo not drawn)	-1	-1	8
CCCNC(=O)C[C@@H]1C[C@H]2c3cc(NC(=O)Cc4ccncc4)ccc3O[C@H]2[C@H](CO)O1	0	.	-7
C[C@H](CO)N1C[C@H](C)[C@@H](CN(C)Cc2cccnc2)Oc2ncc(C#Cc3cccnc3)cc2C1=O	0	0	-6
O=C(C[C@@H]1CC[C@@H](NC(=O)C2CCC2)[C@@H](CO)O1)NCc1ccccc1Cl	-2	-5	-4
COc1ccc(-n2c(C)c(C(C)=O)c3cc(OC(C)=O)ccc32)cc1	.	1	2
CC(C)C#Cc1ccc2c(c1)O[C@@H](CN(C)CC1CC1)[C@@H](C)CN([C@@H](C)CO)S2(=O)=O	0	4	?
C[C@H](CO)N1C[C@H](C)[C@@H](CN(C)C)Oc2c(NC(=O)Nc3ccc4c(c3)OCO4)cccc2C1=O	.	-2	-12
C[C@H](CO)N1C[C@H](C)[C@@H](CN(C)C(=O)CCCN(C)C)OCCCC[C@H](C)Oc2ccc(NC(=O)Nc3ccc(F)cc3)cc2C1=O	0	1	1
C[C@H](CO)N1C[C@H](C)[C@H](CN(C)C(=O)Cc2ccccn2)Oc2ncc(-c3ccncc3)cc2C1=O	0	4	-7
CCCC#Cc1ccc2c(c1)O[C@@H](CN(C)C(=O)c1ccccc1F)[C@@H](C)CN([C@@H](C)CO)S2(=O)=O	0	17*	-12
C[C@@H]1CN([C@@H](C)CO)C(=O)c2cc(NC(=O)Nc3ccc(F)cc3)ccc2O[C@H]1CN(C)C	-3	0	27*
Cc1noc(C)c1S(=O)(=O)Nc1ccc2c(c1)C(=O)N([C@H](C)CO)C[C@H](C)[C@H](CN(C)C(=O)CCCN(C)C)OCCCC[C@H](C)O2	0	.	5
C[C@@H]1CCCCO[C@@H](CN(C)C(=O)NC2CCCCC2)[C@H](C)CN([C@@H](C)CO)C(=O)c2cc(NC(=O)CCCCCC(=O)Nc3ccccc3N)ccc2O1	0	4	-4
COc1ccc(-c2cc3nc(-c4ccccc4)cc(N4CCN(C(=O)c5ccccc5)CC4)n3n2)cc1	0	-10	-15
Cc1ccc(S(=O)(=O)Nc2ccc3c(c2)C(=O)N([C@H](C)CO)C[C@@H](C)[C@H](CN(C)S(=O)(=O)c2ccc(F)cc2)OCCCC[C@H](C)O3)cc1	0	10	-13
SMILES	E-selectin induc	SIRT5 block	DENV2 CPE
CCNC(=O)C[C@H]1CC[C@H](NC(=O)C2CCC2)[C@H](CO)O1	0	-1	1
COc1ccc(S(=O)(=O)N(C)C[C@H]2Oc3ccc(NC(=O)Nc4cccc5ccccc45)cc3CC(=O)N([C@H](C)CO)C[C@H]2C)cc1	0	8	8
COc1ccc(NC(=O)Nc2ccc3c(c2)C(=O)N([C@H](C)CO)C[C@H](C)[C@H](CN(C)C(=O)Nc2ccc4c(c2)OCO4)OCCCC[C@H](C)O3)cc1	0	-3	2
COCC(=O)Nc1ccc2c(c1)C(=O)N(C)C[C@H](OC)[C@H](C)CN(Cc1cc(F)ccc1F)[C@@H](C)CO2	0	-2	-6
Cc1cccc(S(=O)(=O)N[C@H]2CC[C@H](CCNC(=O)c3cnccn3)O[C@H]2CO)c1	-1	1	14
Cc1noc(C)c1NC(=O)Nc1ccc2c(c1)CC(=O)N([C@H](C)CO)C[C@@H](C)[C@H](CN(C)C(=O)Nc1ccc(F)cc1)O2	39*	-3	7
CC(C)C[C@@H](CN1CCCC1CN1C(=S)NC[C@@H]1Cc1ccc(O)cc1)N1C[C@H](Cc2ccccc2)N(CC2CCCCCC2)C1=S (stereo partly drawn)	0	-3	-10
O=C(/C=C/c1ccc(F)cc1)c1cc(Br)ccc1O	0	16*	3
Cc1ccc(S(=O)(=O)N[C@@H](Cc2ccccc2)C(=O)N2CCC(C(=O)N[C@@H](CCC(N)=O)C(=O)O)CC2)cc1	66*	-4	0
O=C(C[C@@H]1CC[C@H]2[C@@H](COC[C@H](O)CN2Cc2ccc(F)cc2)O1)NCc1ccncn1	0	-3	12
CC(C)C#Cc1cnc2c(c1)C(=O)N([C@@H](C)CO)C[C@H](C)[C@@H](CN(C)C(=O)Nc1ccccc1)O2	0	-3	-4
COc1ccc(CN(C)C[C@H]2OCCCC[C@@H](C)Oc3ccc(NC(=O)Nc4cccc5ccccc45)cc3C(=O)N([C@H](C)CO)C[C@H]2C)cc1	0	-1	18
COc1ccc(-c2cnc3c(c2)C(=O)N([C@H](C)CO)C[C@H](C)[C@H](CN(C)S(=O)(=O)c2cccc(OC)c2)O3)cc1	0	.	.
C[C@@H]1CCCCO[C@H](CN(C)CC2CC2)[C@@H](C)CN([C@@H](C)CO)C(=O)c2cc(NS(=O)(=O)c3ccc(F)cc3)ccc2O1	0	-1	5
C[C@@H]1CN([C@H](C)CO)C(=O)Cc2cc(NS(=O)(=O)c3ccc(F)cc3)ccc2O[C@@H]1CN(C)C(=O)NC1CCCCC1	0	-4	-2
COc1ccc(C(=O)N2C[C@H]3[C@@H](c4ccccc42)[C@@H](CO)N3C(=O)NC(C)C)cc1	0	0	14
COc1ccccc1CNC(=O)C[C@@H]1CC[C@H]2[C@@H](COC[C@@H](O)CN2C(=O)Nc2ccccc2)O1	0	-1	-9
C[C@H]1CN([C@@H](C)CO)S(=O)(=O)c2ccc(C#CC3CC3)cc2O[C@@H]1CN(C)Cc1ccccc1F	0	17*	-10
O=C(c1ccc(F)cc1)N1CC(=O)N2[C@H](CO)[C@@H](c3ccc(-c4ccccc4)cc3)[C@H]2C1	0	2	-5
